Bioassay records deposited in PubChem BioAssay by Sanford-Burnham Center for Chemical Genomics.
In the library only some 3.3% were active in any assay of this set; here they are far more common.
SENP1 inh: human SENP1 catalytic domain inhibitors, primary screen, biochemical, FRET, uHTS; Sentrin-specific protease 1 (Homo sapiens), Q9P0U3; recombinant SENP1 catalytic domain, CyPet-SUMO1-YPet FRET cleavage; inhibition, % at 10 µM; 360,000 compounds, 0.21% hits; AID 624204, 2012;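 active means inhibition at least 30% at 10 µM, raw YFP signal under a set limit, fluorescence ratio 0.5 to 1.5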
Target sequence (Q9P0U3 419-644 limits assumed): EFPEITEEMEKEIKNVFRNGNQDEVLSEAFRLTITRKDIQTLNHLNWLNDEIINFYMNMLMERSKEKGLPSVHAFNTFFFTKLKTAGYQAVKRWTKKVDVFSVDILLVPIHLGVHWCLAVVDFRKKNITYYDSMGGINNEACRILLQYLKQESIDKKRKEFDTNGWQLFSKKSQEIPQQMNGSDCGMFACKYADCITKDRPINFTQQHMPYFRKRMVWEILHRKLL
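Controls: no-enzyme wells low, DMSO-plus-enzyme wells high control. Test system: human recombinant His6-tagged SENP1 catalytic domain enzyme. Reagent: SFCypet-SUMO1-SFYpet FRET protein substrate, 25 nM final. Doses: one dose per compound, 10 µM, 0.5% DMSO. Detection: FRET, CFP and YFP emission. Timing: 50 min reaction at room temperature.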
SENP8 block-1: SENP8 protease inhibitors, primary screen, biochemical, luminescence; purified SENP8, Z-RLRGG-aminoluciferin cleavage; inhibition, % at 10 µM; 330,000 compounds, 1.2% hits; Sentrin-specific protease 8 (Homo sapiens), Q96LD8; in the data active means inhibition above about 50%
Target sequence (Q96LD8 whole entry, looked up): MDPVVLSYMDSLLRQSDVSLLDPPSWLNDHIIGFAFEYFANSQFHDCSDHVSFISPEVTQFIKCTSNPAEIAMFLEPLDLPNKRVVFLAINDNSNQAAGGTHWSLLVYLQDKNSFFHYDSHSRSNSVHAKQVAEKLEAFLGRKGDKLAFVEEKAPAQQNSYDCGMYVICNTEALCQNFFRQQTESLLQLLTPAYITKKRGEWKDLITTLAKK
SENP8 block-2: human SENP8 protease inhibitors, primary screen, biochemical, fluorescence, Nedd8 protein substrate, uHTS | Sentrin-specific protease 8 (Homo sapiens), Q96LD8 | inhibition, % at 20 µM | 360,000 compounds, 0.64% hits | recombinant SENP8; in the data active means inhibition mostly above about 40%, no sharp cut-off; inactive means mostly below about 27%
SENP7 inh: SENP7 protease inhibitors, primary screen, biochemical, luminescence, uHTS; 330,000 compounds, 1.5% hits; inhibition, % at 5 µM; AID 434973, 2010; recombinant SENP7, Z-RLRGG-aminoluciferin luminescence, 40 min; Sentrin-specific protease 7 (Homo sapiens), Q9BQF6;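 active means inhibition above about 50% at the single test dose, limit read from the data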
SENP6 block: SENP6 protease inhibitors, primary screen, biochemical, luminescence, uHTS. Recombinant SENP6 catalytic domain, aminoluciferin luminescence. inhibition, % at 10 µM. 330,000 compounds, 1.8% hits;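 active means inhibition above about 50% at the single tested dose, limit read from the data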
CendR NRP1 mod: modulators of CendR peptide binding to NRP-1, primary screen, biochemical, fluorescence polarization, uHTS. FAM-RPARPAR peptide binding to NRP-1. inhibition, % at 25 µM. 360,000 compounds, 0.85% hits;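 active means inhibition or corrected inhibition above about 18%, plus a signal ratio from 0.5 to 1.5, limit read from the data, passing the limit was not always enough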
Each line names hits and unclear results; the compound was inactive in the other large screens.

CC1(c2nnnn2-c2ccc3c(c2)OCCO3)CCC(=O)N1Cc1ccc(F)cc1 (stereo unspecified)	none (no result: SENP8 block-1, SENP7 inh, SENP6 block)
C=CCNC(=O)c1cnn(-c2ccccc2)c1-c1ccccc1	CendR NRP1 mod 25.6
C[C@H]1CN([C@@H](C)CO)C(=O)Cc2cc(NC(=O)C3CC3)ccc2O[C@H]1CN(C)Cc1ccc(C(=O)O)cc1	none
COC(=O)[C@@]1(Sc2ccc(C)cc2)CC(=O)N[C@@H]1c1ccc(C(F)(F)F)cc1	none (no result: SENP8 block-1, SENP7 inh, SENP6 block)
COc1ccc2nc(NC(=O)c3cccc(S(=O)(=O)N4CCOCC4)c3)sc2c1	none
CC1(C(=O)NS(=O)(=O)c2ccc(F)cc2F)CCN1C(=O)c1ccccc1 (stereo unspecified)	none (no result: SENP8 block-1, SENP7 inh, SENP6 block)
O=C(CCN1C(=O)CSc2ccccc21)Nc1ccc(OC(F)(F)F)cc1	none
Cc1[nH]n(-c2ccccc2)c(=O)c1C(c1ccc(O)c([N+](=O)[O-])c1)c1c(C)[nH]n(-c2ccccc2)c1=O	SENP8 block-2 80, SENP6 block 51
COc1ccc(C(=O)Nc2c(F)c(F)c(F)c(F)c2F)c(OC)c1	CendR NRP1 mod 20.2
Cc1ccsc1C(=O)N1CCC1(C)C(=O)NS(=O)(=O)c1ccc(Br)cc1 (stereo unspecified)	none (no result: SENP8 block-1, SENP7 inh, SENP6 block)
C/C(=N/OC(=O)c1ccc(Cl)cc1Cl)c1oc(C)nc1C	SENP8 block-1 82.8, SENP7 inh 87.1, SENP6 block 90.2
C=CCc1cccc(/C=N/n2c(C)nnc2C)c1O	CendR NRP1 mod 19.5
Cc1cccc(C(=O)N/N=C/c2ccc3c(c2)OCO3)n1	none
CN(Cc1cnn(C)c1)C(=O)c1cc2ccccc2oc1=O	CendR NRP1 mod 52
CN(C)c1ccc(/C=N/N2CCN(c3ccccn3)CC2)cc1	SENP8 block-1 62.0, SENP7 inh 77.7, SENP6 block 74.5
CCc1nnc(NS(=O)(=O)c2ccc(NC(=O)c3ccc([N+](=O)[O-])s3)cc2)s1	none (no result: SENP8 block-1, SENP7 inh, SENP6 block)
CSC(=S)NN=C(C)c1cccc(C)n1	CendR NRP1 mod 26.7 (no result: SENP8 block-1, SENP7 inh, SENP6 block)
COc1ccc(CN(CC2CCC(C(=O)O)CC2)C(=S)Nc2ccccc2OC)cc1 (stereo unspecified)	none
CCCCn1c(CCCNC(=O)c2ccco2)nc2ccccc21	CendR NRP1 mod 22
Fc1ccc(-n2nnc(-c3cccnc3)n2)cc1	CendR NRP1 mod 26.9
COc1ccccc1NC(=S)N(Cc1ccc(Cl)cc1)CC1CCC(C(=O)O)CC1 (stereo unspecified)	CendR NRP1 mod 27.5
COC(=O)CCC(=O)OC1(C)C(=O)C=C2C=C(C3CC3)N(CCc3ccccn3)C=C2C1=O (stereo unspecified)	CendR NRP1 mod 30
C=CCOc1c(CNc2ncn[nH]2)cccc1OCC	CendR NRP1 mod 28
CCc1nc2ccc(C(=O)Nc3ccc(C(N)=O)cc3)cn2c1N(CCC(C)C)CCN(C)C	none (no result: SENP8 block-1, SENP7 inh, SENP6 block)
CCOc1ccc(N2C(=O)CCC2=O)cc1	none
O=C(N(c1ccccc1)c1ccccc1)N(c1ccccc1)c1ccccc1	none
Cc1nn(-c2ccccc2)c(C)c1/C=N/NC(=O)CSc1nnc(SCc2ccccc2Cl)s1	SENP8 block-1 60.8, SENP6 block 70.6
CCCCCCCN1CCC(=O)N([C@H](CO)CC(C)C)CC1	CendR NRP1 mod 27.4
COc1ccccc1-c1cnc(C(O)c2cc(C)ccc2C)[nH]1 (stereo unspecified)	none (no result: SENP8 block-1, SENP7 inh, SENP6 block)
O=[N+]([O-])c1ccc(N2CCN(Cc3ccccc3)CC2)c(S(=O)(=O)N2CCOCC2)c1	CendR NRP1 mod 30
Cc1cccc(C)c1-n1nnnc1C1(C)CCC(=O)N1CCCN1CCOCC1 (stereo unspecified)	none (no result: SENP8 block-1, SENP7 inh, SENP6 block)
CCCCc1ccc(-c2nn[nH]n2)nc1	none (no result: SENP8 block-1, SENP7 inh, SENP6 block)
Oc1ccc(/C=N/N2CCCCC2)cc1O	SENP8 block-2 45
COc1ccc(CN(C)C(=O)CCNS(=O)(=O)c2ccccc2)c(OC)c1	CendR NRP1 mod 28.6 (no result: SENP8 block-1, SENP7 inh, SENP6 block)
Cc1cc(-c2ccc(S(=O)(=O)NCc3ccc(Cl)cc3)cc2)on1	CendR NRP1 mod 28.3 (no result: SENP8 block-1, SENP7 inh, SENP6 block)
Cc1nnsc1C(=O)NC(=O)Nc1ccc(F)c(Cl)c1	SENP8 block-1 78, SENP6 block 82
COc1ccc(-c2ncn(CCC#N)c2[N+](=O)[O-])cc1	none
Cc1ccc(OCCNC(=O)c2cccc(S(=O)(=O)N3CCN(C)CC3)c2)cc1	none
CCCCNC(=S)N1CCn2cccc2C1c1ccccc1 (stereo unspecified)	CendR NRP1 mod 27.1
Cc1ccc2c(c1)c1c(c(=O)n(-c3ccccc3C)c(=O)n1CC(=O)NCC1CCCO1)n2C (stereo unspecified)	CendR NRP1 mod 31
CCOC(=O)[C@@H]1[C@H]2COc3ccccc3[C@H]2N2C(=O)N(c3cccc(Cl)c3)C(=O)[C@@]12C	none
COC(=O)CC1C(=O)NCCN1C(=S)Nc1ccc(F)cc1 (stereo unspecified)	CendR NRP1 mod 36
Cc1c(NC(=O)c2cnn3c(C(F)(F)F)cc(-c4ccco4)nc23)c(=O)n(-c2ccccc2)n1C	CendR NRP1 mod 23.3
Cc1cc(C)nc(NS(=O)(=O)c2ccc(NC(=O)COc3ccccc3F)cc2)n1	none
CCOC(=O)c1ccc(N2C(=O)CC(C(=O)OC)=C2C)cc1	none
COC(=O)[C@@]12C[C@@H](CC(=O)N3CCOCC3)C(=O)N(Cc3cccc4ccccc34)C1=CCC(C)(C)C2	none (no result: SENP8 block-1, SENP7 inh, SENP6 block)
CC(=O)Nc1ccc(CNc2nc(NCC3CC3)nc3ccsc23)cc1	none (no result: SENP8 block-1, SENP7 inh, SENP6 block)
Cc1ccc(CN2C(=O)CCC2C(=O)NC2CC2)cc1 (stereo unspecified)	CendR NRP1 mod 26.5
O=C(CCn1cncn1)N1CCCC(N2CCN(c3cccc(C(F)(F)F)c3)CC2)C1 (stereo unspecified)	none
CCOc1ccc2nc(C(C)O)[nH]c2c1 (stereo unspecified)	none
COc1cccc(-c2cc(C(F)(F)F)c3c(N)c(C#N)sc3n2)c1	SENP7 inh 85.9 (no result: SENP1 inh, SENP8 block-2, CendR NRP1 mod)
COC(=O)C1=C(C)N(CCCC(=O)O)C(=O)NC1c1ccc(Br)cc1 (stereo unspecified)	none
CC(C)(C)[C@H]1COC(=O)[C@H](NC(=O)OCC2c3ccccc3-c3ccccc32)C/C=C\C[C@@H](CC(=O)N[C@@H](CO)Cc2ccccc2)C(=O)N1	CendR NRP1 mod 19.2
COc1ccc(COc2cc(-c3cccc(OC)c3)nc3ccc(NC(=O)c4ccc(N(C)C)cc4)cc23)cc1	CendR NRP1 mod 28
CCOC(=O)c1ccc(N2C(=O)CC(Sc3nnc(C)s3)C2=O)cc1 (stereo unspecified)	CendR NRP1 mod 34.9
CC[C@@H](NCCCn1ccc(NC(=O)OCc2ccccc2)nc1=O)c1ccccc1	none (no result: SENP8 block-1, SENP7 inh, SENP6 block)
CN(C)C(=O)COc1ccc2ccc(=O)oc2c1	none
